Key:
MOLT-4 = experiment: Cytotoxicity against human MOLT4 cells after 24 hrs by SRB assay; type: functional; details: MOLT-4, 24 h
Outline: (§1)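 NCI 60-line screen. Cells in RPMI 1640 with 5% FBS and 2 mM L-glutamine, seeded at 5,000–40,000 cells/well by doubling time, then incubated 24 h at 37 °C, 5% CO2 before dosing. Time-zero plates fixed with TCA at drug addition. DMSO stocks diluted in medium with gentamicin to five concentrations, […]. Protein read by SRB staining. GI50, TGI and LC50 derived relative to control and time-zero.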

NCI-H226 = experiment: Cytotoxicity against human NCI-H226 cells after 24 hrs by SRB assay; type: functional; details: NCI-H226, 24 h; outline: as §1
NCI-H23 = experiment: Cytotoxicity against human NCI-H23 cells after 24 hrs by SRB assay; type: functional; details: NCI-H23, 24 h; outline: as §1
COLO 205 = experiment: Cytotoxicity against human COLO205 cells after 24 hrs by SRB assay; type: functional; details: COLO 205, 24 h; outline: as §1
HCT-116 = experiment: Cytotoxicity against human HCT116 cells after 24 hrs by SRB assay; type: functional; details: HCT-116, 24 h; outline: as §1
HT-29 = experiment: Cytotoxicity against human HT-29 cells after 24 hrs by SRB assay; type: functional; details: HT-29, 24 h; outline: as §1
KM12 [1] = experiment: (§2) Cytotoxicity against human KM12 cells after 24 hrs by SRB assay; type: functional; details: KM12, 24 h; outline: as §1
HCC 2998 = experiment: Cytotoxicity against human HCC2998 cells after 24 hrs by SRB assay; type: functional; details: HCC 2998, 24 h; outline: as §1
U-251 [2] = experiment: (§3) Cytotoxicity against human U251 cells after 24 hrs by SRB assay; type: functional; details: U-251, 24 h
Outline: (§4)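 NCI 60-cell screen. Cells are grown in RPMI 1640 with 5% FBS and 2 mM L-glutamine and seeded at 5,000–40,000 cells/well according to doubling time. They are preincubated 24 h at 37 °C in 5% CO2, and Tz plates are TCA-fixed at drug addition. Drug stock is in DMSO, diluted in medium with gentamicin, and tested at five concentrations (100, 10, 1.0, 0.1, […]). Protein is read by SRB staining. GI50, TGI and LC50 are derived relative to time-zero and control wells.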

SNB-19 = experiment: Cytotoxicity against human SNB19 cells after 24 hrs by SRB assay; type: functional; details: SNB-19, 24 h; outline: as §4
SNB-75 = experiment: Cytotoxicity against human SNB75 cells after 24 hrs by SRB assay; type: functional; details: SNB-75, 24 h; outline: as §4
SK-MEL-5 = experiment: Cytotoxicity against human SK-MEL-5 cells after 24 hrs by SRB assay; type: functional; details: SK-MEL-5, 24 h; outline: as §1
SN12C = experiment: Cytotoxicity against human SN12C cells after 24 hrs by SRB assay; type: functional; outline: as §1
DU-145 = experiment: Cytotoxicity against human DU145 cells after 24 hrs by SRB assay; type: functional; details: DU-145, 24 h; outline: as §1
BT-549 = experiment: Cytotoxicity against human BT549 cells after 24 hrs by SRB assay; type: functional; details: BT-549, 24 h; outline: as §1
T47D = experiment: Cytotoxicity against human T47D cells after 24 hrs by SRB assay; type: functional; outline: as §4
RPMI-8226 [3] = experiment: (§5) Cytotoxicity against human RPMI8226 cells after 24 hrs by SRB assay; type: cell-based; details: rpmi-8226, 24 h
Outline: (§6)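 NCI 60-cell screen. Cells grown in RPMI 1640 with 5% FBS and 2 mM L-glutamine, seeded at 5,000–40,000 cells/well, preincubated 24 h at 37 °C in 5% CO2. Drug stock in DMSO, diluted in medium with gentamicin; five final concentrations, 100, 10, 1.0, 0.1 and […]. Time-zero plates were TCA-fixed. Protein read by SRB staining; GI50, TGI and LC50 taken relative to time-zero.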

HL-60 [4] = experiment: (§7) Cytotoxicity against human HL60 cells after 24 hrs by SRB assay; type: cell-based; details: hl-60, 24 h; outline: as §6
HOP-62 = experiment: Cytotoxicity against human HOP62 cells after 24 hrs by SRB assay; type: cell-based; details: hop-62, 24 h; outline: as §6
NCI-H522 = experiment: Cytotoxicity against human NCI-H522 cells after 24 hrs by SRB assay; type: cell-based; details: nci-h522, 24 h; outline: as §6
HOP-92 = experiment: Cytotoxicity against human HOP92 cells after 24 hrs by SRB assay; type: cell-based; details: hop-92, 24 h; outline: as §6
A549 = experiment: Cytotoxicity against human A549 cells after 24 hrs by SRB assay; type: cell-based; details: a549, 24 h; outline: as §6
KM12 [5] = experiment: as §2; type: cell-based; details: km12, 24 h; outline: as §6
U-251 [6] = experiment: as §3; type: cell-based; details: u-251, 24 h
Outline: (§8)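 NCI 60-cell-line screen: cells grown in RPMI 1640 with 5% FBS and 2 mM L-glutamine, seeded at 5,000–40,000 cells/well by doubling time, and preincubated 24 h at 37 °C in 5% CO2. Time-zero plates were TCA-fixed. DMSO stocks were diluted in medium with gentamicin to five concentrations (100, 10, 1.0, 0.1, […]). Protein was read by SRB, and GI50, TGI and LC50 were derived against time-zero.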

LOX IMVI = experiment: Cytotoxicity against human LOXIMVI cells after 24 hrs by SRB assay; type: cell-based; outline: as §6
RPMI-8226 [7] = experiment: as §5; type: functional; details: RPMI-8226, 24 h; outline: as §1
HL-60 [8] = experiment: as §7; type: functional; details: HL-60, 24 h; outline: as §1
UACC-62 = experiment: Cytotoxicity against human UACC62 cells after 24 hrs by SRB assay; type: cell-based; details: uacc-62, 24 h; outline: as §8
SK-MEL-2 = experiment: Cytotoxicity against human SK-MEL-2 cells after 24 hrs by SRB assay; type: cell-based; details: sk-mel-2, 24 h; outline: as §6
M14 = experiment: Cytotoxicity against human M14 cells after 24 hrs by SRB assay; type: cell-based; details: m14, 24 h; outline: as §6
OVCAR-5 = experiment: Cytotoxicity against human OVCAR5 cells after 24 hrs by SRB assay; type: cell-based; details: ovcar-5, 24 h; outline: as §6
RXF 393 = experiment: Cytotoxicity against human RXF393 cells after 24 hrs by SRB assay; type: cell-based; details: rxf 393, 24 h; outline: as §6
MDA-MB-231 = experiment: Cytotoxicity against human MDA-MB-231 cells after 24 hrs by SRB assay; type: cell-based; details: mda-mb-231, 24 h; outline: as §6
MDA-MB-468 = experiment: Cytotoxicity against human MDA-MB-468 cells after 24 hrs by SRB assay; type: cell-based; details: mda-mb-468, 24 h; outline: as §6
[9] = Cytotoxicity against human Hs 578T cells after 24 hrs by SRB assay; type: cell-based; outline: as §6

`O=C(/C=C/c1cc2ccccc2[nH]c1=O)c1ccc(O)cc1` showed a GI50 (MOLT-4) of 3.04 µM, a TGI (MOLT-4) of 9.91 µM and a GI50 (NCI-H226) of 3.29 µM. It also gave a TGI (NCI-H226) of 10.9 µM, a GI50 (NCI-H23) of 3.18 µM and a TGI (NCI-H23) of 20 µM. It also gave a GI50 (COLO 205) of 4.05 µM, a TGI (COLO 205) of 19.7 µM and a GI50 (HCT-116) of 1.94 µM. It also gave a TGI (HCT-116) of 4.38 µM, a GI50 (HT-29) of 3.61 µM and a TGI (HT-29) of 12.1 µM. The GI50 (KM12 [1]) was 1.89 µM, the TGI (KM12 [1]) was 4.5 µM and the GI50 (HCC 2998) was 4.13 µM. It also gave a TGI (HCC 2998) of 22.3 µM, a GI50 (U-251 [2]) of 2.6 µM and a TGI (U-251 [2]) of 10.9 µM. The GI50 (SNB-19) was 4.59 µM, the TGI (SNB-19) was 18 µM and the GI50 (SNB-75) was 9.3 µM. The TGI (SNB-75) was 23 µM, the GI50 (SK-MEL-5) was 3.98 µM and the TGI (SK-MEL-5) was 13.3 µM. For the same compound, the GI50 (SN12C) was 3.48 µM, the TGI (SN12C) was 16 µM and the GI50 (DU-145) was 4.02 µM. For the same compound, the TGI (DU-145) was 14.3 µM, the GI50 (BT-549) was 1.95 µM and the TGI (BT-549) was 5.35 µM. For the same compound, the GI50 (T47D) was 4.19 µM, the TGI (T47D) was 20.4 µM and the LC50 (RPMI-8226 [3]) was > 100 µM. The LC50 (HL-60 [4]) was > 100 µM, the LC50 (HOP-62) was 85.2 µM and the LC50 (NCI-H522) was 6.36 µM. For the same compound, the LC50 (HOP-92) was > 100 µM, the LC50 (A549) was 89.9 µM and the LC50 (KM12 [5]) was 15.4 µM. For the same compound, the LC50 (U-251 [6]) was 45.3 µM, the LC50 (LOX IMVI) was > 100 µM and the GI50 (RPMI-8226 [7]) was 3.2 µM. For the same compound, the TGI (RPMI-8226 [7]) was 24.8 µM, the GI50 (HL-60 [8]) was 2.66 µM and the TGI (HL-60 [8]) was 6.86 µM. The LC50 (UACC-62) was 39.6 µM, the LC50 (SK-MEL-2) was 48.3 µM and the LC50 (M14) was > 100 µM. The LC50 (OVCAR-5) was 44.4 µM, the LC50 (RXF 393) was 6.33 µM and the LC50 (MDA-MB-231) was > 100 µM. For the same compound, the LC50 (MDA-MB-468) was 19.8 µM and the LC50 [9] was > 100 µM.

From ChEMBL document CHEMBL2086296, “Synthesis of novel quinoline-2-one based chalcones of potential anti-tumor activity” (Eur J Med Chem, 2012)
